The source made the active and inactive calls. The rule behind the calls is not given here.
Columns and labels:
SU-DHL10 = test: Antiproliferative activity against human SUDHL10 cells assessed as growth inhibition measured after 72 hrs by calcein AM dye-based fluorescence assay; assay type: functional, cell-based; details: SU-DHL10, 72 h
In short: (§1)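 Cells exposed in triplicate to six concentrations for 72 h; calcein AM added for 1 h, live-cell fluorescence read at 485/538 nm (ex/em). GI50 taken from dose-response curves.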

[1] = Antiproliferative activity against human HBL2 cells assessed as growth inhibition measured after 72 hrs by calcein AM dye-based fluorescence assay; assay type: functional, cell-based; details: HBL2, 72 h; in short: as §1
Maver1 [2] = test: Induction of apoptosis in human Maver1 cells assessed as reduction in XIAP expression at 1.5 to 12.5 nM after 24 hrs by immunoblot analysis; assay type: functional, cell-based
In short: (§2)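 Lymphoma cell lines were cultured as the providers instruct and exposed to compound at several doses or for several times. Lysates were run on SDS-PAGE and blotted to nitrocellulose. Blots were blocked, incubated overnight with primary antibodies diluted in PBS with 5% milk and 0.1% Tween 20, then with peroxidase-conjugated secondaries, and detected by chemiluminescence on a CCD camera.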

Homo sapiens [3] = organism: Homo sapiens; test: Induction of apoptosis in human UPF1H cells assessed as reduction in XIAP expression at 12.5 to 100 nM after 24 hrs by immunoblot analysis; assay type: functional, cell-based; in short: as §2
Mus musculus [4] = test: Ex vivo antitumor activity against human UPF1H cells xenografted NSG mouse assessed as down regulation of MCL1 expression at 5 to 10 mg/kg, iv measured after 24 hrs by immunoblotting analysis; assay type: functional, organism-based
In short: (§3)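 Female NSG mice, 8-12 weeks old, implanted s.c. with lymphoma cells. Once tumors were palpable, mice received a single tail-vein i.v. dose (5 or 10 mg/kg) of compound dissolved in PBS. Mice were euthanized 24 h later. Tumors were excised, filtered through 45 µm nylon mesh and lysed, then proteins were analysed by immunoblotting.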

CDK2/Cyclin A2 = CDK2/Cyclin A2 (Homo sapiens, UniProt P24941); test: Inhibition of GST-tagged CDK2/Cyclin-A2 (unknown origin) expressed in Escherichia coli using histone H1 as substrate measured in presence of [gamma-33P]ATP
HT = test: Antiproliferative activity against human HT cells assessed as growth inhibition measured after 72 hrs by calcein AM dye-based fluorescence assay; assay type: functional, cell-based; in short: as §1
Homo sapiens [5] = organism: Homo sapiens; test: Induction of apoptosis in human Mino cells assessed as effect on BCL-xL protein expression at 12.5 nM after 2 to 24 hrs by immunoblotting analysis; assay type: functional, cell-based; in short: as §2
Mus musculus [6] = test: Ex vivo antitumor activity against human UPF1H cells xenografted NSG mouse assessed as down regulation of XIAP expression at 5 to 10 mg/kg, iv measured after 24 hrs by immunoblotting analysis; assay type: functional, organism-based; in short: as §3
[7] = target: Cyclin-dependent kinase 2 (Homo sapiens) (UniProt P24941); test: Inhibition of CDK2 in human Mino cells assessed as decrease in phosphorylation of Rb at Ser 780 residue at 12.5 nM by immunoblotting analysis; assay type: cell-based; details: TDE = time-dependent effect
In short: (§4)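 MINO lymphoma cells were treated at 12.5 nM, with time points over 24 h. Lysates were separated by SDS-PAGE and blotted to nitrocellulose. Phospho-RNA polymerase II CTD (Ser2, Ser5) and phospho-Rb (Ser608, Ser780) were probed with primary antibodies overnight and peroxidase-conjugated secondaries. Detection was by chemiluminescence on a CCD camera.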

Mus musculus [8] = test: Ex vivo antitumor activity against Maver1 xenografted NSG mouse assessed as down regulation of XIAP expression at 10 mg/kg, iv measured after 24 hrs by immunoblotting analysis; assay type: functional, organism-based
In short: (§5)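 NSG mice bearing palpable s.c. tumors received a single i.v. dose (5 or 10 mg/kg) and were euthanized after 24 h. Excised tumors were filtered through 45 µm nylon mesh, lysed and run on SDS-PAGE, transferred to nitrocellulose, probed overnight with primary antibodies in PBS with 5% milk and 0.1% Tween 20, then peroxidase secondaries, with chemiluminescent detection.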

Maver1 [9] = test: Antitumor activity against human Maver1 cells xenografted in NSG mouse assessed as inhibition of tumor growth at 9 mg/kg measured on day 13 in presence of BCL2 inhibitor venetoclax by caliper method; assay type: functional, organism-based
In short: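 MAVER-1 cells implanted s.c. in NSG mice. Groups: vehicle n=6, 9 mg/kg n=8, venetoclax 20 mg/kg n=8, combination n=10. Tumors measured daily by caliper in two perpendicular dimensions. Mean volumes ±SD tracked from therapy start (day 1).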

Maver1 [10] = test: Induction of apoptosis in human Maver1 cells assessed as activation of caspase-7 at 1.5 to 12.5 nM after 24 hrs by immunoblot analysis; assay type: functional, cell-based; in short: as §2
Mus musculus [11] = test: Ex vivo antitumor activity against patient derived VFN-M1 cells xenografted NSG mouse assessed as effect on BCL2 expression at 10 mg/kg, iv measured after 24 hrs by immunoblotting analysis; assay type: functional, organism-based; in short: as §3
Mus musculus [12] = test: Ex vivo antitumor activity against human Mino cells xenografted NSG mouse assessed as cleavage of PARP1 at 5 to 10 mg/kg, iv measured after 24 hrs by immunoblotting analysis; assay type: functional, organism-based; in short: as §5
Mus musculus [13] = test: Ex vivo antitumor activity against human UPF1H cells xenografted NSG mouse assessed as increase in cleaved caspase 9 expression at 5 to 10 mg/kg, iv measured after 24 hrs by immunoblotting analysis; assay type: functional, organism-based; in short: as §3
Mus musculus [14] = test: Ex vivo antitumor activity against patient derived VFN-M1 cells xenografted NSG mouse assessed as increase in cleaved caspase 9 expression at 10 mg/kg, iv measured after 24 hrs by immunoblotting analysis; assay type: functional, organism-based; in short: as §3
HeLa = test: Antiproliferative activity against human HeLa cells assessed as growth inhibition measured after 72 hrs by calcein AM dye-based fluorescence assay; assay type: functional, cell-based; in short: as §1
Mus musculus [15] = test: Ex vivo antitumor activity against human Mino cells xenografted NSG mouse assessed as increase in cleaved caspase 7 expression at 5 to 10 mg/kg, iv measured after 24 hrs by immunoblotting analysis; assay type: functional, organism-based; in short: as §5
[16] = target: Cyclin-dependent kinase 2/cyclin E1 (Homo sapiens, UniProt P24941); test: Inhibition of His-tagged CDK2/Cyclin-E1 (unknown origin) expressed in baculovirus infected Sf9 insect cells using histone H1 as substrate measured in presence of [gamma-33P]ATP; assay type: cell-based
Maver1 [17] = test: Induction of apoptosis in human Maver1 cells assessed as reduction in MCL1 expression at 1.5 to 12.5 nM after 24 hrs by immunoblot analysis; assay type: functional, cell-based; in short: as §2
[18] = target: Cyclin-dependent kinase 2 (Homo sapiens) (UniProt P24941); test: Inhibition of CDK2 in human Mino cells assessed as decrease in phosphorylation of Rb at Ser 608 residue at 12.5 nM by immunoblotting analysis; assay type: cell-based; details: TDE = time-dependent effect; in short: as §4
Maver1 [19] = test: Antiproliferative activity against human Maver1 cells assessed as growth inhibition measured after 72 hrs by calcein AM dye-based fluorescence assay; assay type: functional, cell-based; details: Maver1, 72 h; in short: as §1
Mus musculus [20] = test: Ex vivo antitumor activity against patient derived VFN-M1 cells xenografted NSG mouse assessed as down regulation of XIAP expression at 10 mg/kg, iv measured after 24 hrs by immunoblotting analysis; assay type: functional, organism-based; in short: as §3

With CC(C)c1n[nH]c2c(NCc3ccc(-c4ccccn4)cc3)nc(SCCN)nc12 the GI50 (SU-DHL10) was 17 nM, the IC50 (SU-DHL10) was 17 nM and the GI50 [1] was 43 nM. For the same compound, the IC50 [1] was 43 nM, the Activity (Maver1 [2]) was “Active” and the Activity (Homo sapiens [3]) was “Active”. For the same compound, the Activity (Mus musculus [4]) was “Active”, the IC50 (CDK2/Cyclin A2) was 6 nM and the GI50 (HT) was 19 nM. The IC50 (HT) was 19 nM, the Activity (Homo sapiens [5]) was “inactive” and the Activity (Mus musculus [6]) was “Active”. For the same compound, the inhibition [7] was “Tde”, the Activity (Mus musculus [8]) was “Active” and the TGI (Maver1 [9]) was “Active”. For the same compound, the Activity (Maver1 [10]) was “Active”, the Activity (Mus musculus [11]) was “inactive” and the Activity (Mus musculus [12]) was “Active”. The Activity (Mus musculus [13]) was “Active”, the Activity (Mus musculus [14]) was “Active” and the GI50 (HeLa) was 21.6 nM. The IC50 (HeLa) was 17 nM, the Activity (Mus musculus [15]) was “Active” and the IC50 [16] was 2 nM. For the same compound, the Activity (Maver1 [17]) was “Active”, the inhibition [18] was “Tde” and the GI50 (Maver1 [19]) was 13 nM. For the same compound, the IC50 (Maver1 [19]) was 13 nM and the Activity (Mus musculus [20]) was “Active”.

— ChEMBL document CHEMBL4385606, “3,5,7-Substituted Pyrazolo[4,3- d]pyrimidine Inhibitors of Cyclin-Dependent Kinases and Their Evaluation in Lymphoma Models” (J Med Chem, 2019)
